Measured values collected from several papers.
Protocols differ between the studies behind these lines.
Target: Tyrosine-protein kinase CSK (CSK, Homo sapiens, UniProt P41240)

O=C(NCc1ncc(C(F)(F)F)cc1Cl)c1ccc2c(c1)C1(CCS(=O)(=O)CC1)[C@@H](C1CC1)N2S(=O)(=O)c1ccc(F)cc1
remaining binding (cell-free assay; competition with immobilised ligand; 1 µM): 96%

Nc1ncc(-c2nc(N3CCOCC3)nc(N3CCOCC3)n2)c(C(F)F)n1
remaining binding (binding; competition with immobilised ligand; 10 µM): 73%

CC(C)(C)c1cc(C=C(C#N)C#N)cc(Br)c1O
remaining activity (enzyme activity; inhibitor; 0.5 µM): 106%

COc1ncccc1-c1cnn2ccc(N3CCN(C(=O)OC(C)C)CC3)nc12
remaining binding (binding; competition with immobilised ligand; 1 µM): 100%

N#CC1(c2ccccn2)CCN(Cc2cc(C(=O)O)c(=O)n3ccccc23)CC1
remaining binding (cell-free assay; competition with immobilised ligand; 1 µM): 100%

Cn1cc(-c2cc(F)cc(N3CCn4c(cc5c4CCCC5)C3=O)c2CO)cc(Nc2ccc(N3CCN(C4COC4)CC3)cn2)c1=O
inhibition (enzyme activity; inhibitor; 0.1 µM): 12%

Cc1nn(C)cc1-c1nc2c(N3CCN(Cc4ccc(Cl)cc4)CC3)c(Cl)cnc2[nH]1
remaining binding (binding; competition with immobilised ligand; 1 µM): 100%

Cn1cc(-c2cccc(N3CCc4c(sc5c4CC(C)(C)C5)C3=O)c2CO)cc(Nc2ccncn2)c1=O
inhibition (enzyme activity; inhibitor; 1 µM): 4%

O=c1[nH]c2ccccc2n1C1CCN(Cc2ccc(-c3[nH]c4cc5ncnc5cc4nc3-c3ccccc3)cc2)CC1
remaining activity (enzyme activity; 0.5 µM): 101%
